assay: Toxicity liver stage against HepG2, at 10uM; assay type: cell-based; design: test concentration 10 uM, cell line HepG2-A16-CD81EGFP; settings: human, HepG2-A16-CD81EGFP cells; read-out: INHIBITION
How it was run: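 Uninfected HepG2-A16-CD81EGFP cells, 3 × 10^3 per well, 1536-well, plated on prespotted compound at 10 μM final, parasite-free screening media added to match infected plates; puromycin 10 μM positive, DMSO 0.5% negative; run in parallel with 48 h PbLuc assay at 37 °C, 5% CO2; viability by CellTiter-Glo luminescence, normalized to controls.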

Row | SMILES | cytotoxicity at 10 µM [%]
1 | CSc1nccc(N2CCC(NCc3nc(C)cc(C)n3)CC2)n1 | 3.41
2 | Cc1nnc(N2C[C@@H]3CCCO[C@@H]3[C@H](N(C)C)C2)s1 | 17.5
3 | Cc1nc2c(c(N[C@H](C(N)=O)C(C)C)n1)Cc1ccccc1OC2 | 4.71
4 | Cc1ccc(-c2nnc(CN3CCN(c4ccccn4)CC3)o2)cc1 | -5.34
5 | CN1CCC(N2CCOC[C@H](OCC(=O)N(C)C)C2)CC1 | 1.44
6 | Cc1ccc(N2CCC3(CCC(=O)N3Cc3ccncc3)CC2)nn1 | -110
7 | O=C(c1ccco1)N1C[C@H]2CCCN(Cc3nccs3)[C@H]2C1 | 2.32
8 | CN(C)CCNC(=O)c1nc2c(o1)CN(c1ncccn1)C2 | -0.603
9 | CN(C(=O)Cn1nnnc1C(C)(C)C)c1ccccc1 | -48.4
10 | CC(O)CN1CCN(C(=O)c2ccn(-c3ccccc3Cl)n2)CC1 (centres undefined) | -11.6
11 | Cc1nc(C(NS(=O)(=O)N(C)C)c2ccccc2F)no1 (centres undefined) | -2.09
12 | COCCNC(=O)[C@@H](C)[C@@H]1CCc2c(C)cc(OCC(=O)O)c(C)c2C1 | 0.523
13 | Fc1cccc(N2CCCC3(C2)CN(c2ncccn2)CCO3)c1 (centres undefined) | 17.4
14 | COc1ccc(NC(C)C(=O)N2CCN(c3ncccn3)CC2)cn1 (centres undefined) | -4.71
15 | O=C1c2c(O)cc(O)cc2O[C@@H](c2ccc(O)cc2)[C@@H]1O | -0.639
16 | CC(C)c1cc(C(=O)NC2CCN(CC(N)=O)CC2)nn1C(C)(C)C | -6.95
17 | Cc1ccc(CN2CCC(NC(=O)c3scnc3C)CC2)cc1 | -4.1
18 | CCCC(=O)N1C[C@@H]2CCN(c3cnccn3)C[C@@H]2C1 | -1.48
19 | CC(=O)NCCC(=O)NC(C)c1sc(-c2ccccc2F)nc1C (centres undefined) | 7.92
20 | CCc1nc2n(n1)CC(NCc1ccccc1OCC(=O)NC)CC2 (centres undefined) | 4.57
21 | Cc1ccccc1C(C(=O)NCCN1CCC(CO)CC1)N(C)C (centres undefined) | -4.5
22 | Cn1cc(Cl)c(CN2CCn3nc(C(=O)N4CCCC4)cc3C2)n1 | 2.42

Row | SMILES | cytotoxicity at 10 µM [%]
23 | COc1nccnc1N1CCC2(CCCN(C(C)C)C2=O)C1 (centres undefined) | 2.57
24 | NS(=O)(=O)c1cnn(CCC(=O)N(Cc2ccccc2)C2CC2)c1 | 4.53
25 | CCN(C(=O)c1nc2c(s1)CCCN2C)C(C)C | 4.37
26 | O=C(NCC1CC1)Nc1cccc(N2CCN(CC3CC3)CC2)c1 | -13.3
27 | Cc1nn(CCO)c(C)c1CNC1CCC(C)(C)c2ccccc21 (centres undefined) | -3.34
28 | CC(=O)Nc1ccc(C(=O)N(C)Cc2ccc(F)cc2F)s1 | 6.43
29 | c1ccc(CNCC2Cn3nnc(-c4ccncc4)c3CO2)nc1 (centres undefined) | -1.99
30 | Cn1c(CN2CCC(O)CC2)nnc1C1CCCN(c2ccncc2)C1 (centres undefined) | 9.29
31 | CC(C)S(=O)(=O)N1CCCC(c2nnc(Cn3ccnc3)n2C)C1 (centres undefined) | -2.83
32 | O=C(CC1CCCC1)NCCn1ccc(-c2ccncc2)n1 | 5.97
33 | Cc1n[nH]c(C2CN(Cc3nnc(C4CCC4)o3)CCO2)n1 (centres undefined) | -3.72
34 | CC(C)(C)n1cc(C(=O)N2CCCN(Cc3cccs3)CC2)cn1 | -5.95
35 | COc1ccccc1C(CNC(=O)NCc1cc[nH]n1)N1CCCC1 (centres undefined) | -0.634
36 | COc1ccccc1C(N)CC(C)C (centres undefined) | 6
37 | COc1cc(C(=O)NS(=O)(=O)c2ccc(C#N)cc2)ccc1C | -6.56
38 | CCn1ccnc1CN1CCC(N(Cc2ncc(C)o2)C(C)=O)C1 (centres undefined) | 11.5
39 | CCC(=O)N1Cc2nccn2CC(CN(C)Cc2cccnc2)C1 (centres undefined) | 3.55
40 | Cc1nc(C)c(CN2CCOC[C@H](Oc3ccc(S(C)(=O)=O)cc3)C2)s1 | 5.25
41 | CN(Cc1ccc([S+](C)[O-])cc1)c1ccc(Cl)cn1 (centres undefined) | 8.97
42 | c1cncc(NCCNC2CCSCC2)c1 | -0.307
43 | Cc1cnc(N2C(=O)CSC2c2ccccc2)s1 (centres undefined) | -1.14
44 | OC1(CNc2cc(C(F)(F)F)nc3ccccc23)CCOCC1 | -11.3

Row | SMILES | cytotoxicity at 10 µM [%]
45 | O=c1[nH]nc(CNc2ncc(Br)cn2)[nH]1 | -5.12
46 | O=C1CO[C@@H]2CN(CC3CCOC3)C[C@H]2N1Cc1cccc(F)c1 (some centres undefined) | -73.5
47 | O=c1cc(N2CCNCC2)cnn1CCCn1cccn1 | -48
48 | CC(C)CN1CCN(C(=O)c2[nH]nnc2Nc2ccccc2F)CC1 | 18.7
49 | NC(=O)c1cn(CC2CCC2)c(C2CC2)n1 | 12.8
50 | CCc1nc(CN(C(C)=O)C2CCN(CCc3ccccc3)C2)no1 (centres undefined) | -2.18
51 | CN(C)CCOC[C@H]1CC[C@H]2[C@H](CCN2C(=O)c2ccoc2)O1 | -81.5
52 | CN(CC(F)(F)F)C(=O)CNC(=O)N1CCCC(N(C)C)C1 (centres undefined) | -7.91
53 | Cc1cnccc1N1CCCN(C(=O)CCCS(N)(=O)=O)CC1 | -18.7
54 | CN(CC(=O)Nc1ccon1)S(=O)(=O)c1cc(Cl)ccc1Cl | 0.424
55 | COc1ccc2c(c1)CCCN2C(=O)CN1CCOC(C)C1 (centres undefined) | 2.59
56 | Cn1cc(Cl)c(CN2CCn3nc(C(=O)Nc4ccccc4)cc3C2)n1 | -2.8
57 | CCCc1ccc(C(=O)N2CCn3c(nnc3C(C)C)C2)cc1 | 9.83
58 | CC(O)CN1CCN(C(=O)c2ccc(N(C)C)nc2)CC1 (centres undefined) | -9.78
59 | CCc1nc(Nc2ccc(C(=O)NC)cc2)c2c(n1)c(C)nn2CC | 9.38
60 | Cn1ccnc1CN(Cc1ccccn1)Cc1ccccc1Cl | 11.5
61 | CN1CCOC2(CCCN(C(=O)C3CCCCC3)C2)C1 (centres undefined) | -6.66
62 | Cc1cc(NC(=O)NCCc2ccc3c(c2)OCCO3)n(C)n1 | -0.838
63 | Cc1cnn(CC2CCCCN2Cc2nc(N)c3ccccc3n2)c1 (centres undefined) | -7.21
64 | Cc1nnc([C@@H]2C[C@H]3CN(C(=O)c4sccc4C)C[C@H]3O2)[nH]1 | 16
65 | Cc1nnc(N2CCOC(Cn3cccn3)C2)c(C#N)c1C (centres undefined) | -8.47
66 | Cc1ccc(C)c(OC(C)C(=O)NCCNc2cccnc2)c1 (centres undefined) | 1.32

Row | SMILES | cytotoxicity at 10 µM [%]
67 | O=C(c1ccc(Oc2cccnc2)cc1)N1CCN(CCO)CC1 | -41.5
68 | Cc1ccc(OCC(O)CN2CCC(Cn3cc(C)cn3)CC2)cc1 (centres undefined) | -3.17
69 | CCN1C(=O)C(c2ccccc2)CC12CCN(c1ncccn1)CC2 (centres undefined) | 1.11
70 | CN(Cc1ccc(N(C)C)cc1)C(=O)CSc1ccc(Br)cc1 | 45.6
71 | COc1cccc([C@H]2CN(CCCS(=O)(=O)N(C)C)C[C@@H]2N)c1 | -1.18
72 | O=C(CN1CCNCC1)N1CC[C@@H](c2ccc3ccccc3c2)[C@H](O)C1 | -8.9
73 | CC[C@H]1CN2CC[C@H]1C[C@@H]2CNC(=O)NC1CCCCC1 | 0.91
74 | COc1ccc(S(=O)(=O)N2CCOC(C)(C(N)=O)C2)cc1 (centres undefined) | 5.49
75 | Oc1cccc(-c2cc(CC3(N(CC4CC4)CC4CC4)COC3)no2)c1 | 6.15
76 | CCOC(=O)C1(Cc2ccccc2)CCCN(Cc2nccn2CC)C1 (centres undefined) | 8.82
77 | Cc1nnc(NCCc2coc(-c3ccc(F)cc3)n2)c(C#N)c1C | -16.3
78 | Cc1noc(C2CCN(C(=O)c3ccc(NC4CC4)nc3)CC2)n1 | -7.1
79 | CC(=O)NCCNC(=O)Nc1cc(C(C)(C)C)sc1C#N | 0.665
80 | Cc1ccc(CN2CCC3(CC(=O)N(c4cccc(F)c4)C3)C2)o1 (centres undefined) | -140
81 | COC(=O)C1CCCN1Cc1ccco1 (centres undefined) | 9.21
82 | O=C(c1cnoc1)N1CCC[C@]2(C[C@H](Oc3ncccc3F)CO2)C1 | -10.2
83 | CCn1c(C)nnc1CN(C)C1CCN(Cc2c(C)noc2C)C1 (centres undefined) | 0.317
84 | O=C(CN1CCCNC1=O)N1CCCC(c2nccs2)C1 (centres undefined) | -12.5
85 | Cc1cnn(CC2CCCN2C(=O)c2ccccc2-n2cccn2)c1 (centres undefined) | -4.16
86 | Cc1cccc(=O)n1CCC(=O)N1CC[C@](C)(O)[C@H](C)C1 | 2.81
87 | COc1ccc(C[C@H]2CN(c3nnc(C)s3)CC[C@@H]2OC)cc1 | -3.23
88 | CCC(NC(=O)c1cnc(N(C)C)nc1C)c1ccc(S(C)(=O)=O)cc1 (centres undefined) | -3.5

Row | SMILES | cytotoxicity at 10 µM [%]
89 | Cc1ccc(CN2C[C@@H]3C[C@H](C(=O)NCC4CC4)N(C)[C@@H]3C2)o1 | -3.63
90 | O=S1(=O)COCCN1Cc1ccc(F)c(F)c1 | 3.42
91 | CCCc1ccc2oc(C(=O)N3CCN(CCOC)CC3)c(C)c2c1 | -8.36
92 | COc1ccc(CNc2cc3[nH]c(O)nc3cc2C)cc1 | 18.1
93 | CCOc1c(Cl)cccc1NCc1cc(C)on1 | 1.04
94 | COC(=O)c1ccc(CNC(=O)Nc2ccc(=O)n(C)c2)cc1 | -6.8
95 | COCCN1CCN(Cc2ccc(C(C)=O)cc2)[C@H]2CS(=O)(=O)C[C@H]21 | -0.571
96 | c1csc(CN2CCC3(COCCN(CC4CC4)C3)C2)n1 (centres undefined) | 1.44
97 | CC(=O)NCCCSCCOc1cccc(C#N)c1 | 11.4
98 | CS(=O)(=O)NCC1CCCCN1C(=O)c1ccc(Br)s1 (centres undefined) | 1.58
99 | Cc1noc(CN2CCN(C(C)C(=O)NCc3cccs3)CC2)n1 (centres undefined) | 17.2
100 | CCN(CC)C(=O)c1ccc(-c2ccsc2)nc1C | -13.4
101 | Cc1ccc(-c2nc(CNCCn3cccn3)cs2)o1 | -5.9
102 | O=C(O)c1cccc(C2CCCN(S(=O)(=O)N3CCOCC3)C2)c1 (centres undefined) | 9.45
103 | O=C(CN1CC(n2cccn2)C1)NCCc1c[nH]c2ccccc12 | -4.74
104 | N#Cc1ccc(N2CCN(c3cnccn3)CC2)c(C(F)(F)F)c1 | 46.6
105 | Cc1cc(C)n(CCN2CCC(N(C)Cc3nnc(C)n3C)C2)n1 (centres undefined) | 2.35
106 | Cc1noc([C@H]2C[C@@H]3CCN(C(=O)C4CCOCC4)C[C@H]3O2)n1 | 7.62
107 | CC(NC(=O)C1CC1)C(=O)N(C)Cc1ccsc1 (centres undefined) | 3.64
108 | Cc1cccc(COC[C@H]2CC[C@H]3[C@H](CCN3C(=O)CC3CC3)O2)n1 | -4.66
109 | CSC1(CNC(=O)c2cccc(-n3cccn3)c2)CCOCC1 | -2.44

Source: ChEMBL document CHEMBL4513216, “Probing the Open Global Health Chemical Diversity Library for Multistage-Active Starting Points for Next-Generation Antimalarials” (ACS Infect Dis, 2020)
